One series concerns HCT-116. Kind of series: Antiproliferative activity against human HCT-116 cells harboring wild type p53 overexpressing MDM2 assessed as inhibition of cell growth incubated for 48 hrs by MTS assay. It counts as functional, cell-based. The settings on record: HCT-116, 48 h. The essentials:
(§1)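 MTS viability: cells seeded 1×10^4/well (HCT116), 3×10^3/well (SJSA-1, LNCaP), 5×10^3/well (MCF-7), treated ~24 h after plating with DMSO-stock compounds serially diluted in medium (final DMSO ≤0.1%). Ten or more concentrations over 1–100 µM, duplicates, ≥3 independent runs. Exposure 48 h (HCT116), 72 h (MCF-7), 96 h (SJSA-1, LNCaP). MTS 0.5 mg/mL added for 15–30 min, A490. IC50 from four-parameter variable-slope fit.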

The next series relates to MCF7. Kind of series: Antiproliferative activity against human MCF7 cells harboring wild type p53 overexpressing MDM2/4 assessed as inhibition of cell growth incubated for 72 hrs by MTS assay. Format: functional, cell-based. The note with it: MCF7, 72 h. The essentials: as §1
For series [1], the system named is SJSA-1. As to the kind of experiment: Antiproliferative activity against human SJSA-1 cells harboring wild type p53 overexpressing MDM2/4 assessed as inhibition of cell growth incubated for 96 hrs by MTS assay. Format: functional, cell-based. The settings on record: SJSA-1, 96 h. An outline of the steps: as §1
The test system of the next series is LNCaP. As to the kind of experiment: Antiproliferative activity against human LNCaP cells harboring wild type p53 overexpressing MDM2/4 assessed as inhibition of cell growth incubated for 96 hrs by MTS assay. Format: functional, cell-based. An outline of the steps:
as §1

In another series the test system is HEK-293T. As to the kind of experiment: Cytotoxicity against HEK293T cells assessed as reduction in cell viability at 15 uM incubated for 96 hrs by MTS assay. Format: toxicity, cell-based. The note with it: human. The essentials: (§2)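 Single-concentration MTS viability with DMSO vehicle control (final ≤0.1%) run in parallel. HEK293T: 3×10^3 cells/well, 15 µM for 96 h. HCT116 p53(-/-): 20 µM for 48 h. Compound added ~24 h after plating; MTS 0.5 mg/mL in fresh medium for 15–30 min, A490. Mean ± SD of three independent experiments, one-way ANOVA with Bonferroni test.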

Series [2] can be described thus: Antiproliferative activity against human HCT116-p53-null cells assessed as reduction in cell viability at 20 uM incubated for 48 hrs by MTS assay. Format: functional. The essentials:
as §2

Series [3] concerns SJSA-1. As to the kind of experiment: Induction of apoptosis in human SJSA-1 cells assessed as viable cells at 10 uM incubated for 96 hrs by Annexin V-FITC/7-AAD staining based flow cytometric analysis (reference value: 94.3%). The note with it: read-out: Activity. Format: functional.
The test system of series [4] is SJSA-1. As to the kind of experiment: Induction of apoptosis in human SJSA-1 cells assessed as early apoptotic cells at 10 uM incubated for 96 hrs by Annexin V-FITC/7-AAD staining based flow cytometric analysis (reference value: 1.9%). It counts as functional.
The subject of series [5] is SJSA-1. Kind of series: Induction of apoptosis in human SJSA-1 cells assessed as late apoptotic cells at 10 uM incubated for 96 hrs by Annexin V-FITC/7-AAD staining based flow cytometric analysis (reference value: 3.7%). Format: functional.
In series [6] the test system is SJSA-1. As to the kind of experiment: Induction of apoptosis in human SJSA-1 cells assessed as viable cells at 15 uM incubated for 96 hrs by Annexin V-FITC/7-AAD staining based flow cytometric analysis (reference value: 94.3%). Format: functional. The settings on record: read-out: Activity.
In series [7] the test system is SJSA-1. As to the kind of experiment: Induction of apoptosis in human SJSA-1 cells assessed as early apoptotic cells at 15 uM incubated for 96 hrs by Annexin V-FITC/7-AAD staining based flow cytometric analysis (reference value: 1.9%). It counts as functional.
Series [8] concerns SJSA-1. Kind of series: Induction of apoptosis in human SJSA-1 cells assessed as late apoptotic cells at 15 uM incubated for 96 hrs by Annexin V-FITC/7-AAD staining based flow cytometric analysis (reference value: 3.7%). Format: functional.
Series [9] concerns SJSA-1. As to the kind of experiment: Induction of cell death in human SJSA-1 cells assessed as reduction in cell growth at IC50 incubated for 96 hrs by bright field microscopic analysis. It counts as functional, cell-based. An outline of the steps: (§3)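 Brightfield microscopy of SJSA-1 cell morphology after 96 h with DMSO vehicle or compound.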
The test system of series [10] is SJSA-1. As to the kind of experiment: Induction of cell death in human SJSA-1 cells assessed as loss of cell volume at 1.5 times IC50 incubated for 96 hrs by bright field microscopic analysis. Format: functional, cell-based. The essentials:
as §3

Series [11] has as its system SJSA-1. As to the kind of experiment: Induction of cell cycle arrest in human SJSA-1 cells assessed as accumulation of cells at G0/G1 phase at 10 uM incubated for 96 hrs by RNaseA/PI staining based flow cytometry analysis (reference value: 50.93 %). It counts as functional.
Series [12] deals with SJSA-1. As to the kind of experiment: Induction of cell cycle arrest in human SJSA-1 cells assessed as accumulation of cells at S phase at 10 uM incubated for 96 hrs by RNaseA/PI staining based flow cytometry analysis (reference value: 30.25 %). It counts as functional.
The test system of series [13] is SJSA-1. Kind of series: Induction of cell cycle arrest in human SJSA-1 cells assessed as accumulation of cells at G2/M phase at 10 uM incubated for 96 hrs by RNaseA/PI staining based flow cytometry analysis (reference value: 18.82 %). It counts as functional.
In series [14] the test system is SJSA-1. As to the kind of experiment: Induction of cell cycle arrest in human SJSA-1 cells assessed as accumulation of cells at G0/G1 phase at 15 uM incubated for 96 hrs by RNaseA/PI staining based flow cytometry analysis (reference value: 50.93 %). It counts as functional.
In series [15] the test system is SJSA-1. Kind of series: Induction of cell cycle arrest in human SJSA-1 cells assessed as accumulation of cells at S phase at 15 uM incubated for 96 hrs by RNaseA/PI staining based flow cytometry analysis (reference value: 30.25 %). It counts as functional.
For series [16], the system named is SJSA-1. Kind of series: Induction of cell cycle arrest in human SJSA-1 cells assessed as accumulation of cells at G2/M phase at 15 uM incubated for 96 hrs by RNaseA/PI staining based flow cytometry analysis (reference value: 18.82 %). Format: functional.

The structures appear in SMILES notation. Calls of active or inactive are those of the source. The rule behind the calls is not given here.

Take `CCOC(=O)C1=NN(C2CCCCC2)C2(C(=O)Nc3cc(Cl)ccc32)C1c1ccc(F)cc1` (configuration not stated): the IC50 in the series with HCT-116 was 31.7 µM; in the series with MCF7 it was 20.2 µM.
In the case of `CCOC(=O)C1=NN(C(C)(C)C)C2(C(=O)Nc3cc(Cl)ccc32)C1c1ccc(F)cc1` (configuration not stated), the IC50 with HCT-116 was 49.9 µM.
Same read-out and setting: under `CCOC(=O)C1=NN(C2CCCCC2)C2(C(=O)Nc3cc(Cl)ccc32)C1c1ccc(Cl)cc1` (configuration not stated) stands 39.1 µM.
In the case of `O=C(NCCO)C1=NN(c2ccc(Cl)cc2)C2(C(=O)Nc3cc(Cl)ccc32)C1c1cccc(O)c1` (configuration not stated), the IC50 in the series on HCT-116 is greater than 50 µM.
Turning to `CC(C)(C)N1N=C(C(=O)Nc2ccc(O)cc2)C(c2cccc(Cl)c2F)C12C(=O)Nc1cc(Cl)ccc12` (configuration not stated), in the series with HCT-116, the IC50 was determined as 34.2 µM.
On the same count and under the same terms, under `CC(C)(C)N1N=C(C(=O)NCCO)C(c2cccc(Cl)c2F)C12C(=O)Nc1cc(Cl)ccc12` (configuration not stated) stands greater than 50 µM; under `O=C(O)C1=NN(C2CCCCC2)C2(C(=O)Nc3cc(Cl)ccc32)C1c1cccc(Cl)c1F` (configuration not stated), greater than 100 µM; under `O=C(NCC1(O)CCC1)C1=NN(c2ccc(Cl)cc2)C2(C(=O)Nc3cc(Cl)ccc32)C1c1cccc(O)c1` (configuration not stated), 37.2 µM.
`O=C(Nc1cccc(-n2ccc(-c3ccccc3)n2)c1)C1=NN(c2ccc(Cl)cc2)C2(C(=O)Nc3cc(Cl)ccc32)C1c1cccc(O)c1` (configuration not stated): the IC50 worked out at 18.8 µM in the series on HCT-116, 10.7 µM with SJSA-1 [1], 11.4 µM with LNCaP and 9.7 µM in the series with MCF7. The Activity entry with HEK-293T was “Non-Toxic”; in [2], 52%; in the series with SJSA-1 [4], 4.1%; in the series with SJSA-1 [5] it was 5.2%; in the series on SJSA-1 [7], 14.4%; with SJSA-1 [8] it was 19.1%. The Activity in the series with SJSA-1 [11] is recorded as 74.89%; with SJSA-1 [12] it was 16.17%; in the series on SJSA-1 [13], 8.94%; in the series on SJSA-1 [14], 91.82%; in the series with SJSA-1 [15], 4.27%; in the series with SJSA-1 [16], 3.91%. Besides, the viability at 10 µM in the series on SJSA-1 [3] is 90.5%. In addition, the viability at 15 µM with SJSA-1 [6] turned out to be 65.3%. The outcome in the series on SJSA-1 [9] and in the series on SJSA-1 [10] was Active.
With `CCOC(=O)C1=NN(C(C)(C)C)C2(C(=O)Nc3cc(Cl)c(F)cc32)C1c1cccc(F)c1` (configuration not stated), the concentration for half-maximal inhibition (IC50) in the series with HCT-116 amounted to 41.9 µM.
For `CCOC(=O)C1=NN(C2CCCCC2)C2(C(=O)Nc3cc(Cl)ccc32)C1c1cccc(Cl)c1` (configuration not stated), the IC50 with HCT-116 was found to be 25.5 µM.
Still for that read-out and setting: under `CC(C)(C)N1N=C(C(=O)NCCc2ccc(O)cc2)C(c2cccc(Cl)c2F)C12C(=O)Nc1cc(Cl)ccc12` (configuration not stated) stands 30.2 µM.
